Converted amounts (≈) assume the structure as drawn.
Columns and labels:
Format in all cases: functional
Candida albicans = assay: Antifungal activity against Candida albicans after 24 hrs
Summary of the method: (§1)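 Candida yeasts were tested by NCCLS microdilution in RPMI 1640 buffered with 0.165 M MOPS and incubated at 35 °C. Compounds were dissolved in DMSO and serially diluted in medium. Isolates came from ATCC or the clinic. The MIC was read at 24 h as the lowest concentration achieving ≥80% growth inhibition versus the control.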

Candida parapsilosis = assay: Antifungal activity against Candida parapsilosis after 24 hrs; conditions: Lodderomyces parapsilosis; summary of the method: as §1
Cryptococcus neoformans = assay: Antifungal activity against Cryptococcus neoformans after 72 hrs
Summary of the method: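 Cryptococcus neoformans was tested by NCCLS serial dilution in MOPS-buffered (0.165 M) RPMI 1640 at 35 °C. Compounds were dissolved in DMSO and diluted in medium. The MIC was read at 72 h as the lowest concentration giving turbidity inhibition of ≥80% relative to the growth control.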

Trichophyton rubrum = assay: Antifungal activity against Trichophyton rubrum
Summary of the method: (§2)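 Dermatophytes were tested by NCCLS serial dilution in RPMI 1640 with 0.165 M MOPS and incubated at 28 °C. Compounds were dissolved in DMSO and diluted in medium. Strains came from ATCC or clinical isolates. The MIC was read at 7 d as the lowest concentration reducing turbidity by ≥80% relative to the drug-free control.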

Fonsecaea compacta = assay: Antifungal activity against Fonsecaea compacta
Summary of the method: (§3)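 NCCLS broth serial dilution in RPMI 1640 buffered with 0.165 M MOPS. Compounds were dissolved in DMSO and serially diluted in medium. Strains came from ATCC or clinical isolates. The growth MIC for filamentous fungi was read at 7 d, taken as the lowest concentration giving ≥80% turbidity inhibition versus the growth control.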

Aspergillus fumigatus = assay: Antifungal activity against Aspergillus fumigatus; summary of the method: as §3
Microsporum = assay: Antifungal activity against Microsporum gypseum; summary of the method: as §2

SMILES	MIC (Candida albicans) [µM]	MIC (Candida parapsilosis) [µM]	MIC (Cryptococcus neoformans) [µM]	MIC (Trichophyton rubrum) [µM]	MIC (Fonsecaea compacta) [µM]	MIC (Aspergillus fumigatus) [µM]	MIC (Microsporum) [µM]
CCCCCCCCCCN1CCc2cc(O)c(O)cc2C1	> 64	0.5 (≈ 0.153 µg/mL)	1 (≈ 0.305 µg/mL)	1 (≈ 0.305 µg/mL)	16 (≈ 4.89 µg/mL)	16 (≈ 4.89 µg/mL)	> 64
Oc1ccc2c(c1)CC(Nc1ccc(Cl)cc1)CC2 (stereo not drawn)	> 64	32 (≈ 8.76 µg/mL)	16 (≈ 4.38 µg/mL)	2 (≈ 0.548 µg/mL)	32 (≈ 8.76 µg/mL)	64 (≈ 17.5 µg/mL)	4 (≈ 1.1 µg/mL)
Oc1cccc2c1CC(Nc1ccc(Cl)cc1)CC2 (stereo not drawn)	16 (≈ 4.38 µg/mL)	32 (≈ 8.76 µg/mL)	32 (≈ 8.76 µg/mL)	8 (≈ 2.19 µg/mL)	64 (≈ 17.5 µg/mL)	> 64	8 (≈ 2.19 µg/mL)
CCCCNC1CCc2cccc(O)c2C1 (stereo not drawn)	> 64	> 64	> 64	> 64	> 64	> 64	64 (≈ 14 µg/mL)
CCCCCCCCNC1CCc2cccc(OC)c2C1 (stereo not drawn)	16 (≈ 4.63 µg/mL)	32 (≈ 9.26 µg/mL)	16 (≈ 4.63 µg/mL)	4 (≈ 1.16 µg/mL)	8 (≈ 2.32 µg/mL)	32 (≈ 9.26 µg/mL)	8 (≈ 2.32 µg/mL)
NC1CCc2c(O)cccc2C1 (stereo not drawn)	> 64	> 64	> 64	> 64	32 (≈ 5.22 µg/mL)	> 64	> 64
NC1CCc2cc(O)ccc2C1 (stereo not drawn)	> 64	> 64	> 64	> 64	32 (≈ 5.22 µg/mL)	> 64	> 64
NC1CCc2ccc(O)cc2C1 (stereo not drawn)	> 64	> 64	> 64	> 64	32 (≈ 5.22 µg/mL)	> 64	> 64
CCCCCCCCNC1CCc2cccc(O)c2C1 (stereo not drawn)	2 (≈ 0.551 µg/mL)	8 (≈ 2.2 µg/mL)	8 (≈ 2.2 µg/mL)	8 (≈ 2.2 µg/mL)	4 (≈ 1.1 µg/mL)	–	4 (≈ 1.1 µg/mL)
COc1ccc2c(c1)CCC(N)C2 (stereo not drawn)	> 64	> 64	> 64	64 (≈ 11.3 µg/mL)	> 64	> 64	> 64
CCCCCCCCNC1CCc2c(O)cccc2C1 (stereo not drawn)	8 (≈ 2.2 µg/mL)	64 (≈ 17.6 µg/mL)	32 (≈ 8.81 µg/mL)	4 (≈ 1.1 µg/mL)	8 (≈ 2.2 µg/mL)	> 64	8 (≈ 2.2 µg/mL)
CCCCCCCCCNC1CCc2ccc(OC)cc2C1 (stereo not drawn)	0.25 (≈ 0.0759 µg/mL)	4 (≈ 1.21 µg/mL)	4 (≈ 1.21 µg/mL)	0.0625 (≈ 0.019 µg/mL)	2 (≈ 0.607 µg/mL)	16 (≈ 4.86 µg/mL)	4 (≈ 1.21 µg/mL)
CCCCCCCCCNC1CCc2cccc(OC)c2C1 (stereo not drawn)	0.5 (≈ 0.152 µg/mL)	1 (≈ 0.303 µg/mL)	4 (≈ 1.21 µg/mL)	2 (≈ 0.607 µg/mL)	2 (≈ 0.607 µg/mL)	16 (≈ 4.86 µg/mL)	64 (≈ 19.4 µg/mL)
CCCCCCCCCNC1CCc2c(O)cccc2C1 (stereo not drawn)	1 (≈ 0.289 µg/mL)	32 (≈ 9.26 µg/mL)	8 (≈ 2.32 µg/mL)	4 (≈ 1.16 µg/mL)	4 (≈ 1.16 µg/mL)	64 (≈ 18.5 µg/mL)	8 (≈ 2.32 µg/mL)
CCCCCCCCCNC1CCc2cccc(O)c2C1 (stereo not drawn)	1 (≈ 0.289 µg/mL)	8 (≈ 2.32 µg/mL)	8 (≈ 2.32 µg/mL)	4 (≈ 1.16 µg/mL)	4 (≈ 1.16 µg/mL)	16 (≈ 4.63 µg/mL)	4 (≈ 1.16 µg/mL)
CCCCCCCCCCNC1CCc2cc(OC)ccc2C1 (stereo not drawn)	0.25 (≈ 0.0794 µg/mL)	8 (≈ 2.54 µg/mL)	16 (≈ 5.08 µg/mL)	1 (≈ 0.318 µg/mL)	8 (≈ 2.54 µg/mL)	> 64	4 (≈ 1.27 µg/mL)
CCCCCCCCCCNC1CCc2ccc(O)cc2C1 (stereo not drawn)	1 (≈ 0.303 µg/mL)	4 (≈ 1.21 µg/mL)	1 (≈ 0.303 µg/mL)	0.25 (≈ 0.0759 µg/mL)	2 (≈ 0.607 µg/mL)	32 (≈ 9.71 µg/mL)	4 (≈ 1.21 µg/mL)
CCCCCCCCCCCCNC1CCc2c(cccc2OC)C1 (stereo not drawn)	8 (≈ 2.76 µg/mL)	16 (≈ 5.53 µg/mL)	8 (≈ 2.76 µg/mL)	0.5 (≈ 0.173 µg/mL)	8 (≈ 2.76 µg/mL)	> 64	16 (≈ 5.53 µg/mL)
NC1CCc2cccc(O)c2C1 (stereo not drawn)	> 64	> 64	> 64	> 64	32 (≈ 5.22 µg/mL)	> 64	> 64
CCCCNC1CCc2c(cccc2OC)C1 (stereo not drawn)	> 64	> 64	> 64	64 (≈ 14.9 µg/mL)	> 64	> 64	> 64
CCCCNC1CCc2ccc(OC)cc2C1 (stereo not drawn)	64 (≈ 14.9 µg/mL)	64 (≈ 14.9 µg/mL)	> 64	4 (≈ 0.933 µg/mL)	4 (≈ 0.933 µg/mL)	> 64	64 (≈ 14.9 µg/mL)
CCCCCCCCCCCCNC1CCc2ccc(OC)cc2C1 (stereo not drawn)	2 (≈ 0.691 µg/mL)	1 (≈ 0.346 µg/mL)	1 (≈ 0.346 µg/mL)	2 (≈ 0.691 µg/mL)	8 (≈ 2.76 µg/mL)	16 (≈ 5.53 µg/mL)	2 (≈ 0.691 µg/mL)
